Assay [1] concerns A549. Description: Cytotoxicity against human A549 cells after 72 hrs by MTT assay. The class given is functional, cell-based. The gist of the method: (§1)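 Cells grown in MEM with 10% FBS. About 4 × 10^3 cells per well were seeded and held 24 h at 37 °C in 5% CO2. Compounds were added at the indicated final concentrations for 72 h. MTT was added to 5 µg/mL final for 4 h at 37 °C. Formazan was dissolved in DMSO and read at 492 nm against 630 nm reference. Each line was tested twice; IC50 is the mean of two determinations.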
A general note: Tetrazolium dyes change colour on reduction, which living cells bring about.

Assay [2] has as its system HT-29. As to the kind of experiment: Cytotoxicity against human HT-29 cells after 72 hrs by MTT assay. The class given is functional, cell-based. An outline of the steps:
as §1

In assay [3] the test system is MDA-MB-231. As to the kind of experiment: Cytotoxicity against human MDA-MB-231 cells after 72 hrs by MTT assay. The following applies: MDA-MB-231, 72 h. Type of assay: functional, cell-based. An outline of the steps: as §1
Assay [4] concerns A549. Description: Ratio of IC50 for compound to IC50 for PTK-787 for human A549 cells. Type of assay: functional.
Assay [5] relates to HT-29. As to the kind of experiment: Ratio of IC50 for compound to IC50 for PTK-787 for human HT-29 cells. Type of assay: functional.
The subject of assay [6] is MDA-MB-231. As to the kind of experiment: Ratio of IC50 for compound to IC50 for PTK-787 for human MDA-MB-231 cells. The class given is functional.
[7] abbreviates: Homo sapiens, A549, 72 h, read-out: IC50.
Where [8] appears, read: Homo sapiens, HT-29, 72 h, read-out: IC50.

By IC50 is commonly meant the concentration needed to halve the response being measured. As for `Cc1cccc(Cl)c1NC(=O)CN1CCN(c2nnc(Cc3ccccc3)c3ccccc23)CC1`, the IC50 in the assay with A549 [1] (setting [7]) is 7.42 µM; in the assay with HT-29 [2] (setting [8]), 53.6 µM; in the assay on MDA-MB-231 [3], 3.92 µM.
On to `O=C(CN1CCN(c2nnc(Cc3ccncc3)c3ccccc23)CC1)Nc1ccc(Br)cc1`, for which the results for the IC50 in the assay with A549 [1] (setting [7]), with HT-29 [2] (setting [8]) and in the assay on MDA-MB-231 [3] were 2.71 µM, 1.99 µM and 0.019 µM, respectively.
The corresponding values for `O=C(CN1CCN(c2nnc(Cc3ccncc3)c3ccccc23)CC1)Nc1c(F)cccc1F` are 54.4 µM, 28.7 µM and 1.9 µM.
Take `O=C(CN1CCN(c2nnc(Cc3ccncc3)c3ccccc23)CC1)Nc1ccc(F)c(C(F)(F)F)c1`: the IC50 in the assay with A549 [1] (setting [7]) came to 16 µM; with HT-29 [2] (setting [8]), 1.11 µM; in the assay on MDA-MB-231 [3] it was 0.0019 µM.
Consider `O=C(CN1CCN(c2nnc(Cc3ccccc3)c3ccccc23)CC1)Nc1cc(C(F)(F)F)ccc1Cl`, for which the IC50 with A549 [1] (setting [7]) was 89 µM; in the assay with HT-29 [2] (setting [8]) it was 66.8 µM; in the assay on MDA-MB-231 [3] it was 19.5 µM.
Take `Cc1ccc(NC(=O)CN2CCN(c3nnc(Cc4ccncc4)c4ccccc34)CC2)c(C)c1`: the results for the IC50 with A549 [1] (setting [7]), with HT-29 [2] (setting [8]) and in the assay on MDA-MB-231 [3] were 45 µM, 1.93 µM and 0.24 µM, respectively.
Consider `O=C(CN1CCN(c2nnc(Cc3ccncc3)c3ccccc23)CC1)Nc1cccc(F)c1`, for which the IC50 came to 4.6 µM with A549 [1] (setting [7]), 6.13 µM in the assay on HT-29 [2] (setting [8]) and 0.0044 µM in the assay on MDA-MB-231 [3].
Regarding `COc1ccc(NC(=O)CN2CCN(c3nnc(Cc4ccccc4)c4ccccc34)CC2)cc1OC`, the IC50 result was “Not Active” with A549 [1] (a549), 145 µM in the assay on HT-29 [2] (setting [8]) and 32.2 µM in the assay with MDA-MB-231 [3].
Regarding `Cc1ccccc1NC(=O)CN1CCN(c2nnc(Cc3ccncc3)c3ccccc23)CC1`, the IC50 in the assay with A549 [1] (setting [7]) was 43.1 µM; in the assay with HT-29 [2] (setting [8]), 15 µM; with MDA-MB-231 [3], 0.2 µM.
Consider `O=C(CN1CCN(c2nnc(Cc3ccccc3)c3ccccc23)CC1)Nc1cccc(F)c1`, for which the IC50 in the assay on A549 [1] (setting [7]) was found to be 130 µM; with HT-29 [2] (setting [8]) it was 95 µM; in the assay with MDA-MB-231 [3], 3.73 µM.
`O=C(CN1CCN(c2nnc(Cc3ccccc3)c3ccccc23)CC1)Nc1c(F)cccc1F`: the IC50 with A549 [1] (setting [7]) is 84.5 µM; in the assay on HT-29 [2] (setting [8]), 19.7 µM; in the assay on MDA-MB-231 [3], 5.49 µM.
In the case of `O=C(CN1CCN(c2nnc(Cc3ccccc3)c3ccccc23)CC1)Nc1ccc(F)c(Cl)c1`, the IC50 entry with A549 [1] (a549) is “Not Active”; in the assay on HT-29 [2] (setting [8]), 13.3 µM; in the assay on MDA-MB-231 [3] it was 7.36 µM.
As for `O=C(CN1CCN(c2nnc(Cc3ccncc3)c3ccccc23)CC1)Nc1ccc(F)c(F)c1`, the IC50 came out at 3.79 µM in the assay with A549 [1] (setting [7]), 2.32 µM in the assay with HT-29 [2] (setting [8]) and 0.00084 µM in the assay with MDA-MB-231 [3]. For the same molecule, the Ratio IC50 with A549 [4] was 5.6; in the assay on HT-29 [5] it was 10.8; with MDA-MB-231 [6], 69000.
As to `Clc1ccc(Nc2nnc(Cc3ccncc3)c3ccccc23)cc1` [VATALANIB], the IC50 in the assay with A549 [1] (setting [7]) turned out to be 21.2 µM; in the assay with HT-29 [2] (setting [8]), 22.1 µM; in the assay with MDA-MB-231 [3], 57.7 µM.
For `O=C(CN1CCN(c2nnc(Cc3ccccc3)c3ccccc23)CC1)Nc1cccc(Br)c1`, the IC50 result in the assay with A549 [1] (a549) was “Not Active”; with HT-29 [2] (setting [8]), 13.4 µM; with MDA-MB-231 [3] it was 3.88 µM.
For the molecule `Cc1ccccc1NC(=O)CN1CCN(c2nnc(Cc3ccccc3)c3ccccc23)CC1`, the IC50 entry in the assay on A549 [1] (a549) was “Not Active”; with HT-29 [2] (setting [8]), 113 µM; in the assay on MDA-MB-231 [3] it was 17.3 µM.
Turning to `O=C(CN1CCN(c2nnc(Cc3ccncc3)c3ccccc23)CC1)Nc1cc(C(F)(F)F)ccc1Cl`, the IC50 came out at 1.85 µM in the assay with A549 [1] (setting [7]), 4.81 µM with HT-29 [2] (setting [8]) and 0.0037 µM in the assay with MDA-MB-231 [3].
For `O=C(CN1CCN(c2nnc(Cc3ccccc3)c3ccccc23)CC1)Nc1ccc(F)c(F)c1`, the IC50 in the assay on A549 [1] (setting [7]) is 10.1 µM; in the assay on HT-29 [2] (setting [8]), 9.51 µM; in the assay with MDA-MB-231 [3] it was 2.75 µM.
With `O=C(CN1CCN(c2nnc(Cc3ccccc3)c3ccccc23)CC1)Nc1ccc(Br)cc1`, the figures for the IC50 with A549 [1] (setting [7]), in the assay with HT-29 [2] (setting [8]) and with MDA-MB-231 [3] were 2 µM, 60.2 µM and 12.4 µM, respectively.
The corresponding values for `O=C(CN1CCN(c2nnc(Cc3ccncc3)c3ccccc23)CC1)Nc1ccc(F)c(Cl)c1` are 12.3 µM, 0.88 µM and 0.004 µM.
Consider `O=C(CN1CCN(c2nnc(Cc3ccccc3)c3ccccc23)CC1)Nc1ccc(F)c(C(F)(F)F)c1`, for which the IC50 worked out at 2.48 µM in the assay with A549 [1] (setting [7]), 4.59 µM in the assay on HT-29 [2] (setting [8]) and 0.76 µM with MDA-MB-231 [3].
Turning to `COc1ccc(NC(=O)CN2CCN(c3nnc(Cc4ccncc4)c4ccccc34)CC2)cc1OC`, the IC50 in the assay on A549 [1] (setting [7]) is 26.5 µM; in the assay with HT-29 [2] (setting [8]), 40.1 µM; in the assay with MDA-MB-231 [3], 0.1 µM.
Consider `O=C(CN1CCN(c2nnc(Cc3ccncc3)c3ccccc23)CC1)Nc1cccc(Br)c1`, for which the IC50 in the assay with A549 [1] (setting [7]) was 1.53 µM; in the assay with HT-29 [2] (setting [8]), 1.35 µM; in the assay with MDA-MB-231 [3] it was 0.0017 µM.
For `Cc1ccc(NC(=O)CN2CCN(c3nnc(Cc4ccccc4)c4ccccc34)CC2)c(C)c1`, the IC50 entry in the assay with A549 [1] (a549) was “Not Active”; in the assay with HT-29 [2] (ht-29) it was “Not Active”; in the assay on MDA-MB-231 [3], 180 µM.
With `Cc1ccc(F)cc1NC(=O)CN1CCN(c2nnc(Cc3ccncc3)c3ccccc23)CC1`, the IC50 in the assay on A549 [1] (setting [7]) is 38.9 µM; in the assay with HT-29 [2] (setting [8]), 0.47 µM; in the assay on MDA-MB-231 [3], 0.0064 µM.
With `Cc1cccc(Cl)c1NC(=O)CN1CCN(c2nnc(Cc3ccncc3)c3ccccc23)CC1`, the 50% inhibitory concentration (IC50) was determined as 7.19 µM with A549 [1] (setting [7]), 22.6 µM in the assay with HT-29 [2] (setting [8]) and 2.67 µM with MDA-MB-231 [3].
In the case of `Cc1ccc(F)cc1NC(=O)CN1CCN(c2nnc(Cc3ccccc3)c3ccccc23)CC1`, the results for the IC50 result in the assay on A549 [1] (a549), with HT-29 [2] (setting [8]) and with MDA-MB-231 [3] were “Not Active”, 170 µM and 19.2 µM, respectively.
